Laboratory results reported in ChEMBL document CHEMBL5705905, “Pharmacological targeting of kinases MST1 and MST2 augments tissue repair and regeneration” (Sci Transl Med, 2016).
Calls of active or inactive are those of the source. The calls are words filed in the database; no cut-off is given here.

Experiments:
[1] = target: Wee1-like protein kinase (Homo sapiens) (UniProt P30291); test: Inhibition of WEE1 (unknown origin) assessed as remaining activity at 1 uM by Kinome scan method relative to control
[2] = target: Serine/threonine-protein kinase 16 (Homo sapiens) (UniProt O75716); test: Inhibition of STK16 (unknown origin) assessed as remaining activity at 1 uM by Kinome scan method relative to control
[3] = target: Receptor-interacting serine/threonine-protein kinase 2 (Homo sapiens) (UniProt O43353); test: Inhibition of RIPK2 (unknown origin) assessed as remaining activity at 1 uM by Kinome scan method relative to control
[4] = target: Megakaryocyte-associated tyrosine-protein kinase (Homo sapiens) (UniProt P42679); test: Inhibition of CTK (unknown origin) assessed as remaining activity at 1 uM by Kinome scan method relative to control
Summary of the method: (§1)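 Active-site-dependent competition-binding profiling (KINOMEscan) at 1 μM against a 468-kinase panel; compound supplied from a 10 mM DMSO stock. Read-out is ctrl% = (test signal − positive control signal)/(negative control signal − positive control signal) × 100. DMSO is the negative control (100%) and a control compound the positive control (0%). Lower ctrl% means tighter binding.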

[5] = target: Serine/threonine-protein kinase pim-1 (Homo sapiens) (UniProt P11309); test: Inhibition of PIM1 (unknown origin) assessed as remaining activity at 1 uM by Kinome scan method relative to control
[6] = target: Mitogen-activated protein kinase kinase kinase 3 (Homo sapiens) (UniProt Q99759); test: Inhibition of MAP3K3 (unknown origin) assessed as remaining activity at 1 uM by Kinome scan method relative to control
[7] = target: Aurora kinase B (Homo sapiens, UniProt Q96GD4); test: Inhibition of AURKB (unknown origin) assessed as remaining activity at 1 uM by Kinome scan method relative to control
Summary of the method: (§2)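 Active-site-dependent competition-binding (KINOMEscan) panel of 468 kinases, test compound at 1 μM (from a 10 mM DMSO stock). Read-out is ctrl% = (test signal − positive control signal)/(negative control signal − positive control signal) × 100. DMSO is the negative control (100%) and a control compound is the positive control (0%). Lower ctrl% means tighter binding.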

[8] = target: Calcium/calmodulin-dependent protein kinase type II subunit delta (Homo sapiens) (UniProt Q13557); test: Inhibition of CAMK2D (unknown origin) assessed as remaining activity at 1 uM by Kinome scan method relative to control; summary of the method: as §1
[9] = target: Serine/threonine-protein kinase PRP4 homolog (Homo sapiens) (UniProt Q13523); test: Inhibition of PRP4 (unknown origin) assessed as remaining activity at 1 uM by Kinome scan method relative to control
[10] = target: Cyclin-dependent kinase 5 (Homo sapiens) (UniProt Q00535); test: Inhibition of CDK5 (unknown origin) assessed as remaining activity at 1 uM by Kinome scan method relative to control; summary of the method: as §1
[11] = target: MAP/microtubule affinity-regulating kinase 4 (Homo sapiens) (UniProt Q96L34); test: Inhibition of MARK4 (unknown origin) assessed as remaining activity at 1 uM by Kinome scan method relative to control
[12] = target: Serine/threonine-protein kinase Nek2 (Homo sapiens) (UniProt P51955); test: Inhibition of NEK2 (unknown origin) assessed as remaining activity at 1 uM by Kinome scan method relative to control
[13] = test system: Tyrosine-protein kinase ABL1 (Homo sapiens), P00519 [Q252H]; test: Inhibition of phosphorylated ABL1 Q252H mutant (unknown origin) assessed as remaining activity at 1 uM by Kinome scan method relative to control
[14] = target: Tyrosine-protein kinase ABL2 (Homo sapiens) (UniProt P42684); test: Inhibition of ABL2 (unknown origin) assessed as remaining activity at 1 uM by Kinome scan method relative to control; summary of the method: as §2
[15] = target: Serine/threonine-protein kinase TAO2 (Homo sapiens) (UniProt Q9UL54); test: Inhibition of TAOK2 (unknown origin) assessed as remaining activity at 1 uM by Kinome scan method relative to control
[16] = target: Cyclin-dependent kinase 8 (Homo sapiens) (UniProt P49336); test: Inhibition of CDK8 (unknown origin) assessed as remaining activity at 1 uM by Kinome scan method relative to control; summary of the method: as §1
[17] = target: Cyclin-dependent kinase-like 3 (Homo sapiens) (UniProt Q8IVW4); test: Inhibition of CDKL3 (unknown origin) assessed as remaining activity at 1 uM by Kinome scan method relative to control; summary of the method: as §1
[18] = target: Casein kinase II subunit alpha (Homo sapiens) (UniProt P68400); test: Inhibition of CSNK2A1 (unknown origin) assessed as remaining activity at 1 uM by Kinome scan method relative to control; summary of the method: as §1
[19] = target: Serine/threonine-protein kinase Nek5 (Homo sapiens) (UniProt Q6P3R8); test: Inhibition of NEK5 (unknown origin) assessed as remaining activity at 1 uM by Kinome scan method relative to control
[20] = target: BDNF/NT-3 growth factors receptor (Homo sapiens) (UniProt Q16620); test: Inhibition of TRKB (unknown origin) assessed as remaining activity at 1 uM by Kinome scan method relative to control
[21] = target: Mitogen-activated protein kinase kinase kinase 20 (Homo sapiens) (UniProt Q9NYL2); test: Inhibition of ZAK (unknown origin) assessed as remaining activity at 1 uM by Kinome scan method relative to control
[22] = target: Phosphatidylinositol 4-phosphate 3-kinase C2 domain-containing subunit beta (Homo sapiens) (UniProt O00750); test: Inhibition of PIK3C2B (unknown origin) assessed as remaining activity at 1 uM by Kinome scan method relative to control
[23] = target: Serine/threonine-protein kinase NLK (Homo sapiens) (UniProt Q9UBE8); test: Inhibition of NLK (unknown origin) assessed as remaining activity at 1 uM by Kinome scan method relative to control
[24] = test system: Phosphatidylinositol 4,5-bisphosphate 3-kinase catalytic subunit alpha isoform (Homo sapiens), P42336 [I800L]; test: Inhibition of PIK3CA I800L mutant (unknown origin) assessed as remaining activity at 1 uM by Kinome scan method relative to control
[25] = target: Ribosomal protein S6 kinase alpha-4 (Homo sapiens) (UniProt O75676); test: Inhibition of N-terminal kinase domain RPS6KA4 (unknown origin) assessed as remaining activity at 1 uM by Kinome scan method relative to control
[26] = target: Tyrosine-protein kinase ABL1 (Homo sapiens, UniProt P00519, Q252H); test: Binding affinity to phosphorylated ABL1 Q252H mutant (unknown origin) assessed as dissociation constant
[27] = test system: Mus musculus; test: Protection against APAP induced liver injury in mouse assessed as decrease in mortality rate at 1 mg/kg, ip administered at 2.5 hrs; format: functional, organism-based
[28] = target: LIM domain kinase 2 (Homo sapiens) (UniProt P53671); test: Inhibition of LIMK2 (unknown origin) assessed as remaining activity at 1 uM by Kinome scan method relative to control
[29] = Half life in male Sprague-Dawley rat at 10 mg/kg, po measured for 24 hrs by LC-MS/MS analysis; format: ADME, organism-based; conditions: in vivo
Summary of the method: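 Sprague-Dawley rats, single intravenous or oral dose. Parameters (half-life, AUC, bioavailability) reported in a supplementary table.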

Sequence of BDNF/NT-3 growth factors receptor (Homo sapiens) (Q16620 32-822 limits assumed): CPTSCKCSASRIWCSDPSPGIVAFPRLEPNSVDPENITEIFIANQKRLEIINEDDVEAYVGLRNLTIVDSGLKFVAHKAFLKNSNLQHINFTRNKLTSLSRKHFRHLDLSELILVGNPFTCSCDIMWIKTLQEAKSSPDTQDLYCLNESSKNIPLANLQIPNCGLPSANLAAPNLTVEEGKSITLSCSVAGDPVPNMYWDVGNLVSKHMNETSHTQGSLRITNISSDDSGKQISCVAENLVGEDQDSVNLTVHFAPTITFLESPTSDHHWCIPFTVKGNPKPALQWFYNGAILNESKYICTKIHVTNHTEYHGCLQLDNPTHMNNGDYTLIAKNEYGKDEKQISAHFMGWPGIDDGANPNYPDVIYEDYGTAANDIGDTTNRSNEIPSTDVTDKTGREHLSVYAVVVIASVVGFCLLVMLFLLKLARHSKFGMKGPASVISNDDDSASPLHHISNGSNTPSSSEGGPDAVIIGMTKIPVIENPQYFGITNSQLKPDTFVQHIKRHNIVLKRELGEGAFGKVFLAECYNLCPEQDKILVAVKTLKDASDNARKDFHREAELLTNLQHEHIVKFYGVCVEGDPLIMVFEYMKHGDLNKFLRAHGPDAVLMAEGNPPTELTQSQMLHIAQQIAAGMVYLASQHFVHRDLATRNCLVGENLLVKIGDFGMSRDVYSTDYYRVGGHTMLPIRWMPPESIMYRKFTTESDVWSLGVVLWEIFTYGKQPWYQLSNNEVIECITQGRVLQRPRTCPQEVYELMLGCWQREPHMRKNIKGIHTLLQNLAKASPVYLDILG
Sequence of Wee1-like protein kinase (Homo sapiens) (P30291 whole entry, looked up): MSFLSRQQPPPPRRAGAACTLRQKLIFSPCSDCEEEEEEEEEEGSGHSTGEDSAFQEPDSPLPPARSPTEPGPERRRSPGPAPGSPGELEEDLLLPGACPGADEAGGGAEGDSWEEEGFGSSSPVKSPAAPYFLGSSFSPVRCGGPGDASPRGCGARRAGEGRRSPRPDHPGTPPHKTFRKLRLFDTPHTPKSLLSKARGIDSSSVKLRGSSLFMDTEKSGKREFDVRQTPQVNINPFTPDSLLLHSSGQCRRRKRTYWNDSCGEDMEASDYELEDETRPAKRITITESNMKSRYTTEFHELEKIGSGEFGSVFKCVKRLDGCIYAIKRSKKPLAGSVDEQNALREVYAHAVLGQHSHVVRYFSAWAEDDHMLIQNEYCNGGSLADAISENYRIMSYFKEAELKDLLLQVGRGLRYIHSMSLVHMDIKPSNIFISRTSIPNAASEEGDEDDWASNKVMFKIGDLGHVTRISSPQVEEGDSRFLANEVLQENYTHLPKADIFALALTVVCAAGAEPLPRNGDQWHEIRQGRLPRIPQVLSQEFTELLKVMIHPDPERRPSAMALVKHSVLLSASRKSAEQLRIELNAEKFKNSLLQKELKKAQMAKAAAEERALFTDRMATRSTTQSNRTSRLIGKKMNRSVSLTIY
Sequence of Tyrosine-protein kinase ABL2 (Homo sapiens) (P42684 whole entry): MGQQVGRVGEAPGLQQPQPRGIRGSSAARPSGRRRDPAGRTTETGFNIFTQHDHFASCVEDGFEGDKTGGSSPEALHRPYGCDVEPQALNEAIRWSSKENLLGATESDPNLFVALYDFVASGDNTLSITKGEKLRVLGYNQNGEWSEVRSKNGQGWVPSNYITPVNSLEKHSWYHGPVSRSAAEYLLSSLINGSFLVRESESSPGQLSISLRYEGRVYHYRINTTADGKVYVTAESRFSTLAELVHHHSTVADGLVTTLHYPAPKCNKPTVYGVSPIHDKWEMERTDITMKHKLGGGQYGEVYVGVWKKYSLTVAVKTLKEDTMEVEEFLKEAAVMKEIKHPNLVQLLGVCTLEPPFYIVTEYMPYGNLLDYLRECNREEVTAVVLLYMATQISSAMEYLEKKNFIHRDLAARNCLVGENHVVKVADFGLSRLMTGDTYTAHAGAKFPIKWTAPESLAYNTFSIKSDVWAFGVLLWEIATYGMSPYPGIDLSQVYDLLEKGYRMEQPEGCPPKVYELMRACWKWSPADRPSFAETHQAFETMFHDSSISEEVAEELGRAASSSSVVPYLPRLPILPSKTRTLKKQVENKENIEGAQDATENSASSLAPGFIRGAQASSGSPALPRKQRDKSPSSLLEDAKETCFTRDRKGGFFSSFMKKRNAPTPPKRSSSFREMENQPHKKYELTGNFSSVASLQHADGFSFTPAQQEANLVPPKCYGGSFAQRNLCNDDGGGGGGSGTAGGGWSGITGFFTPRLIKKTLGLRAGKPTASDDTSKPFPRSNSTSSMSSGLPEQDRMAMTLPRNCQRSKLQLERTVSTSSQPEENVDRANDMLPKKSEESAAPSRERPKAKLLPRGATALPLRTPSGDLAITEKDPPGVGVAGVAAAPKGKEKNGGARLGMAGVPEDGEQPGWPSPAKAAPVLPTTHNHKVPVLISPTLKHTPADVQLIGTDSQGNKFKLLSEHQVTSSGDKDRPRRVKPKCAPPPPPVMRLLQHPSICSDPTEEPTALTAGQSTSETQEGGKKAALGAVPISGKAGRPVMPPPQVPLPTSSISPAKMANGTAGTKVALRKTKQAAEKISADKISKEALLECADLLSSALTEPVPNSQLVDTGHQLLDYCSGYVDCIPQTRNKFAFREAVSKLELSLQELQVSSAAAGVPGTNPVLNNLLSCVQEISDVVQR
Sequence of Receptor-interacting serine/threonine-protein kinase 2 (Homo sapiens) (O43353 whole entry): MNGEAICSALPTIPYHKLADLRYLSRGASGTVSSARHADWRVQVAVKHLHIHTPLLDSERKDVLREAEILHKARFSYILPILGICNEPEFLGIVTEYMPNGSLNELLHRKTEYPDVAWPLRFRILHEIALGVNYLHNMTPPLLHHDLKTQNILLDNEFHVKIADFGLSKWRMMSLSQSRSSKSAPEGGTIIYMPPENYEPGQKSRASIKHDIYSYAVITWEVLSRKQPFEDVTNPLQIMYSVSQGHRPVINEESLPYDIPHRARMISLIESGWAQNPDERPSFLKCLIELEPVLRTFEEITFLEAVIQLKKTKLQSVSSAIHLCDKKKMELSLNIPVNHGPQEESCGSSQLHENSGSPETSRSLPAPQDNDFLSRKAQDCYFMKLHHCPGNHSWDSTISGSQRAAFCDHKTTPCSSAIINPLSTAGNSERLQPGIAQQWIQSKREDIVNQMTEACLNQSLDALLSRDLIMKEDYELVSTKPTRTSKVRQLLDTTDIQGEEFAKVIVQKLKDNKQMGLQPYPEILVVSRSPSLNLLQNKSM
Sequence of Cyclin-dependent kinase-like 3 (Homo sapiens) (Q8IVW4 whole entry, looked up): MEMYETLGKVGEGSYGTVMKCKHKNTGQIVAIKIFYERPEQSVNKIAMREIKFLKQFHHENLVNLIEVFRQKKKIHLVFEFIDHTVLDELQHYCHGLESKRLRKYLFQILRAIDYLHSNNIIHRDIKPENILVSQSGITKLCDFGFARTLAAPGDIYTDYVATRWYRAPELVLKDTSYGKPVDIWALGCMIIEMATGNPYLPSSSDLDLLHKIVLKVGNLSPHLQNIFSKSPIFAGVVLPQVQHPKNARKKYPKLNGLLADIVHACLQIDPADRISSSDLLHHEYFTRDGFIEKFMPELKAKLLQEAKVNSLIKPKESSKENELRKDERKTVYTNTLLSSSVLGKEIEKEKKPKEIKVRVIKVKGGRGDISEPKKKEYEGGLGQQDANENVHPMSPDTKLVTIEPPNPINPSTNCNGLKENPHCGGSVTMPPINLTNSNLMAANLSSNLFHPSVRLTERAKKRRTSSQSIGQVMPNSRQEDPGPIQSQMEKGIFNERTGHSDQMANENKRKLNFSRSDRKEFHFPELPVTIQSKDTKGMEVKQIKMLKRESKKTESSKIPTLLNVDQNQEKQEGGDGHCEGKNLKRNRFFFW
Sequence of Ribosomal protein S6 kinase alpha-4 (Homo sapiens) (O75676 whole entry, looked up, the tested form may be a part): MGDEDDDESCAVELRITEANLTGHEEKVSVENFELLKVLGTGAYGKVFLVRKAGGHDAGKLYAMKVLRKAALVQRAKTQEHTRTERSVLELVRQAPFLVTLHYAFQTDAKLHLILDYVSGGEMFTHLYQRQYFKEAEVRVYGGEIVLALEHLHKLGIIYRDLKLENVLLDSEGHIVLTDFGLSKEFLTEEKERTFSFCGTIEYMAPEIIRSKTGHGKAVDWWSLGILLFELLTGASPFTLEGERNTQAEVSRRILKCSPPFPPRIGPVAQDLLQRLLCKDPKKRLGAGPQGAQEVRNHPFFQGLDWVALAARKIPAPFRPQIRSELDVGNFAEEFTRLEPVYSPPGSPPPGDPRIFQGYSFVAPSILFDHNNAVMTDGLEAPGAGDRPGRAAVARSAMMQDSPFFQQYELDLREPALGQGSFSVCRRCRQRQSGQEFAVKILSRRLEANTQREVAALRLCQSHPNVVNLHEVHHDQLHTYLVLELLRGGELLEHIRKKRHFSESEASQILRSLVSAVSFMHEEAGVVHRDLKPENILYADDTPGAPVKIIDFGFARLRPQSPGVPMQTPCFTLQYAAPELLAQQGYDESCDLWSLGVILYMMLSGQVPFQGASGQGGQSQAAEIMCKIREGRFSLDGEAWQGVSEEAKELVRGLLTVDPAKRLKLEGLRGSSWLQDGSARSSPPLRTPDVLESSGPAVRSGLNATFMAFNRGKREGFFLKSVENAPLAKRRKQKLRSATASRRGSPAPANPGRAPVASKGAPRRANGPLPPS
Sequence of Calcium/calmodulin-dependent protein kinase type II subunit delta (Homo sapiens) (Q13557 whole entry): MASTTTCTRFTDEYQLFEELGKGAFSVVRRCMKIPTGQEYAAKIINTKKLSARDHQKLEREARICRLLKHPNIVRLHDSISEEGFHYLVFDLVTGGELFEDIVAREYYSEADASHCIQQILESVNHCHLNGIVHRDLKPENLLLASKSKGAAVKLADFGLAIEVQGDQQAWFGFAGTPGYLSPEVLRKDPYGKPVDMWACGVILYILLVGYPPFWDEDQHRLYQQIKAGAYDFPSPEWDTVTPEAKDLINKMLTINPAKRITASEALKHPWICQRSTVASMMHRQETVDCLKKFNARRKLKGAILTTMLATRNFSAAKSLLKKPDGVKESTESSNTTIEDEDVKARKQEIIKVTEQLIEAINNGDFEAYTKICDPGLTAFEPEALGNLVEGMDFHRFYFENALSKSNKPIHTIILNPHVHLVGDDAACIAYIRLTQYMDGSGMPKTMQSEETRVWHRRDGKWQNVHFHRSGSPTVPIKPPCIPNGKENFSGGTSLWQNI

Work on `CN1C(=O)c2sccc2N(C)c2nc(Nc3ccc(S(N)(=O)=O)cc3)ncc21` yielded an Activity [1] of 100%, an Activity [2] of 50% and an Activity [3] of 100%. For the same compound, the Activity [4] was 59%, the Activity [5] was 100% and the Activity [6] was 2%. For the same compound, the Activity [7] was 3.4%, the Activity [8] was 100% and the Activity [9] was 97%. The Activity [10] was 94%, the Activity [11] was 100% and the Activity [12] was 59%. For the same compound, the Activity [13] was 6.8%, the Activity [14] was 96% and the Activity [15] was 3.4%. The Activity [16] was 94%, the Activity [17] was 91% and the Activity [18] was 94%. For the same compound, the Activity [19] was 97%, the Activity [20] was 35% and the Activity [21] was 82%. For the same compound, the Activity [22] was 100%, the Activity [23] was 85% and the Activity [24] was 23%. The Activity [25] was 81%, the Kd [26] was 0.024 µM and the Activity [27] was “Active”. The Activity [28] was 100% and the half-life [29] was 5.18 h.
